Source: paper PMC8811894 (ACS Omega, 2022)
Read-outs that look alike come from different tables or passages of the source.

What was measured:
[1] = test system: panel of 60 human cancer cell lines; experiment: NCI60 screen, SRB assay, panel mean; assay type: cell-based; conditions: for NCI60 screen mean GI, %: single-dose inhibition of cell growth at 10 μM
Summary of the method: (§1)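 Tested on the 60-line human cancer panel by sulforhodamine B assay. The dye binds cell protein under mildly acidic conditions and is extracted with basic medium; bound dye is taken as a proxy for cell mass. A single-dose test at 10 μM gives % growth inhibition; a five-dose test gives GI50.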

[2] = test system: T-47D human breast carcinoma cells; experiment: MTT cell toxicity assay; assay type: cell-based; conditions: for GI50: 72 h, read-out: cancer cell growth inhibition, GI50; for times more potent than PrTPP: MTT test
Summary of the method: (§2)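 Cells were seeded at 5 × 10^3/well in medium with 10% FBS and kept at 37 °C, 5% CO2. Media: DMEM for A549 and A375; EMEM for DU145; F-12K for PC-3; McCoy's 5a for HCT-116 and SK-OV-3; RPMI-1640 + insulin 0.2 Units/mL for T-47D. Test compound came from DMSO stocks, with tubercidin as positive control. MTT at 0.5 mg/mL final was added for 2–3 h at 37 °C, then absorbance read at 570 nm. Three repeats; GI50 from sigmoidal fit.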

[3] = test system: A375 human skin epithelial malignant melanoma cells; experiment: MTT cell toxicity assay; assay type: cell-based; conditions: read-out: cancer cell growth inhibition, GI50
Summary of the method: as §2

[4] = test system: A549 human lung epithelial carcinoma cells; experiment: MTT cell toxicity assay; assay type: cell-based; conditions: read-out: cancer cell growth inhibition, GI50
Summary of the method: as §2

[5] = test system: DU145 human prostate epithelial carcinoma cells; experiment: MTT cell toxicity assay; assay type: cell-based; conditions: read-out: cancer cell growth inhibition, GI50
Summary of the method: as §2

[6] = test system: SK-OV-3 human ovary ascites epithelial adenocarcinoma cells; experiment: MTT cell toxicity assay; assay type: cell-based; conditions: read-out: cancer cell growth inhibition, GI50
Summary of the method: as §2

[7] = test system: HCT-116 human colon epithelial colorectal carcinoma cells; experiment: MTT cell toxicity assay; assay type: cell-based; conditions: read-out: cancer cell growth inhibition, GI50
Summary of the method: as §2

[8] = test system: PC-3 human prostate epithelial adenocarcinoma grade IV cells; experiment: MTT cell toxicity assay; assay type: cell-based; conditions: 72 h, read-out: cancer cell growth inhibition, GI50
Summary of the method: as §2

[9] = test system: T-47D human breast carcinoma cells; experiment: Click-iT-EdU Alexa Fluor 488 cell proliferation assay; assay type: cell-based; conditions: for GI50: 72 h, read-out: DNA synthesis inhibition, GI50; for times more potent than PrTPP: Click-iT-EdU test
Summary of the method: (§3)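 Cells were seeded at 800/well in medium with 10% FBS under 5% CO2. HCT-116 grew in McCoy's 5a and T-47D in RPMI-1640 + insulin 0.2 Units/mL. Test compound came from DMSO stocks, with tubercidin as positive control. After 72 h, EdU was added for 2.5 h at 37 °C. Cells were fixed in 4% paraformaldehyde (30 min, RT) and stained with Hoechst 33342. Click-iT Alexa Fluor 488 reaction ran 1 h at RT in the dark. Plates were read by high-content imaging; value from sigmoidal fit.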

[10] = test system: HCT-116 human colon epithelial colorectal carcinoma cells; experiment: as above; assay type: cell-based; conditions: read-out: DNA synthesis inhibition, GI50
Summary of the method: as §3

[11] = test system: MCF-7 human breast carcinoma cells; conditions: ref [30]; cited from earlier work
[12] = test system: panel of 60 human cancer cell lines; conditions: read-out: NCI60 screen mean GI50; SRB assay; ref NCI60 screen data, NSC 115712; cited from earlier work
SK-MEL-5 = experiment: NCI60 SRB screen; assay type: cell-based, human; conditions: NCI60 single dose, SK-MEL-5 melanoma
Summary of the method: as §1

MDA-MB-468 = experiment: NCI60 SRB screen; assay type: cell-based, human; conditions: NCI60 single dose, MDA-MB-468 breast cancer
Summary of the method: as §1

sea urchin embryos = experiment: Phenotypic sea urchin embryo assay; assay type: in vivo, Paracentrotus lividus; conditions: effective threshold concentration, fertilized eggs exposed
[13] = test system: Caco-2 colon adenocarcinoma cells; conditions: read-out: IC50, growth suppression; 24 h treatment; ref [9]; cited from earlier work

**Q.** With `COc1cc(CNC(=O)CCCCC[P+](c2ccccc2)(c2ccccc2)c2ccccc2)c(OC)c2c1OCO2.[Br-]` [compound 17, (6-{[(4,7-Dimethoxy-2H-1,3-benzodioxol-5-yl)methyl]amino}-6-oxohexyl)(triphenyl)phosphonium Bromide] as the molecule, how does the “number of cancer cell lines with 80–100% growth inhibition” value ([1]; NCI60 single dose 10 μM) read?
**A.** three

**Q.** And the “NCI60 screen mean GI, %” value [1]?
**A.** 35.8%

**Q.** What about the GI50 ([2]; Homo sapiens, T47D) of the same molecule?
**A.** 0.256 ± 0.08 µM

**Q.** And the GI50 ([3]; Homo sapiens, A-375, 72 h)?
**A.** 2.78 ± 0.17 µM

**Q.** And the GI50 ([4]; Homo sapiens, A549, 72 h)?
**A.** 9.96 ± 0.22 µM

**Q.** What about the GI50 ([5]; Homo sapiens, DU-145, 72 h) of the same molecule?
**A.** 11.3 ± 0.75 µM

**Q.** What about the GI50 ([6]; Homo sapiens, SK-OV-3, 72 h) of the same molecule?
**A.** 18.9 ± 2.86 µM

**Q.** And the GI50 ([7]; Homo sapiens, HCT-116, 72 h)?
**A.** 1.05 ± 0.01 µM

**Q.** And the GI50 ([8]; Homo sapiens)?
**A.** 2.15 ± 0.04 µM

**Q.** With `COc1c(CCC[P+](c2ccccc2)(c2ccccc2)c2ccccc2)cc2c(c1OC)OCO2.[I-]` [7b, [3-(6,7-Dimethoxy-1,3-benzodioxol-5-yl)propyl](triphenyl)phosphonium Iodide] as the molecule, how does the GI50 ([1]; Homo sapiens, read-out: NCI60 screen mean GI50) read?
**A.** 1.58 µM

**Q.** And the GI50 ([2]; Homo sapiens, T47D)?
**A.** 0.107 ± 0.004 µM

**Q.** And the “times more potent than PrTPP” value ([2]; T-47D)?
**A.** 22.3 times

**Q.** And the GI50 ([9]; Homo sapiens, T47D)?
**A.** 0.118 ± 0.007 µM

**Q.** And the “times more potent than PrTPP” value ([9]; T-47D)?
**A.** 29.2 times

**Q.** And the GI50 ([3]; Homo sapiens, A-375, 72 h)?
**A.** 0.491 ± 0.019 µM

**Q.** What about the GI50 ([10]; Homo sapiens, HCT-116, 72 h) of the same molecule?
**A.** 0.405 ± 0.036 µM

**Q.** What about the GI50 ([4]; Homo sapiens, A549, 72 h) of the same molecule?
**A.** 4.64 ± 0.37 µM

**Q.** What about the GI50 ([5]; Homo sapiens, DU-145, 72 h) of the same molecule?
**A.** 3.26 ± 0.36 µM

**Q.** What about the GI50 ([6]; Homo sapiens, SK-OV-3, 72 h) of the same molecule?
**A.** 6.62 ± 0.13 µM

**Q.** And the GI50 ([7]; Homo sapiens, HCT-116, 72 h)?
**A.** 0.229 ± 0.027 µM

**Q.** What about the GI50 ([8]; Homo sapiens) of the same molecule?
**A.** 0.555 ± 0.049 µM

**Q.** With `CCCCCCCCCCCC[P+](c1ccccc1)(c1ccccc1)c1ccccc1` [dodecyl-TPP] as the molecule, how does the concentration exhibiting cytotoxicity [11] read?
**A.** 250 nM

**Q.** For `Nc1ncnc2c1ccn2[C@@H]1O[C@H](CO)[C@@H](O)[C@H]1O` [tubercidin, Tubercidin, reference compound], which GI50 ([2]; Homo sapiens, T47D) is on record?
**A.** 0.013 ± 0.001 µM

**Q.** And the GI50 ([9]; Homo sapiens, T47D)?
**A.** 0.044 ± 0.006 µM

**Q.** And the GI50 ([3]; Homo sapiens, A-375, 72 h)?
**A.** 0.043 ± 0.004 µM

**Q.** What about the GI50 ([10]; Homo sapiens, HCT-116, 72 h) of the same molecule?
**A.** 0.0307 ± 0.002 µM

**Q.** And the GI50 [12]?
**A.** 0.331 µM

**Q.** And the GI50 ([4]; Homo sapiens, A549, 72 h)?
**A.** 0.044 ± 0.003 µM

**Q.** And the GI50 ([5]; Homo sapiens, DU-145, 72 h)?
**A.** 0.256 ± 0.09 µM

**Q.** What about the GI50 ([6]; Homo sapiens, SK-OV-3, 72 h) of the same molecule?
**A.** 0.131 ± 0.002 µM

**Q.** What about the GI50 ([7]; Homo sapiens, HCT-116, 72 h) of the same molecule?
**A.** 0.08 ± 0.004 µM

**Q.** What about the GI50 ([8]; Homo sapiens) of the same molecule?
**A.** 0.076 ± 0.001 µM

**Q.** For “[3-(7-Methoxy-1,3-benzodioxol-5-yl)propyl](trimethyl)phosphonium Iodide [7c]”, which “number of cancer cell lines with growth inhibited by more than 80%” value ([1]; NCI60 single dose 10 μM) is on record?
**A.** 18

**Q.** What about the “NCI60 screen mean GI, %” value [1] of the same molecule?
**A.** 63.9%

**Q.** And the “times more potent than PrTPP” value ([2]; T-47D)?
**A.** 239 times

**Q.** What about the GI50 ([2]; T-47D, MTT assay) of the same molecule?
**A.** 0.01 ± 0.0005 µM

**Q.** What about the “effect at 10 μM (in words)” value (SK-MEL-5) of the same molecule?
**A.** lethal effect

**Q.** And the “effect at 10 μM (in words)” value (MDA-MB-468)?
**A.** lethal effect

**Q.** What about the “times more potent than PrTPP” value ([9]; T-47D) of the same molecule?
**A.** 138 times

**Q.** What about the GI50 ([9]; T-47D, Click-iT-EdU) of the same molecule?
**A.** 0.025 ± 0.002 µM

**Q.** And the GI50 ([3]; A375, MTT assay, 72 h)?
**A.** 1.08 ± 0.06 µM

**Q.** And the GI50 ([10]; HCT-116, Click-iT-EdU, 72 h)?
**A.** 0.22 ± 0.03 µM

**Q.** And the GI50 ([4]; A549, MTT assay, 72 h)?
**A.** 12.2 ± 0.61 µM

**Q.** And the GI50 ([5]; DU145, MTT assay, 72 h)?
**A.** 5.12 ± 0.66 µM

**Q.** And the GI50 ([6]; SK-OV-3, MTT assay, 72 h)?
**A.** 11 ± 1.4 µM

**Q.** And the “cleavage alteration, EC” value (sea urchin embryos)?
**A.** >4 µM

**Q.** What about the GI50 ([7]; HCT-116, MTT assay, 72 h) of the same molecule?
**A.** 0.331 ± 0.039 µM

**Q.** What about the GI50 ([8]; PC-3, MTT assay) of the same molecule?
**A.** 0.41 ± 0.04 µM

**Q.** For `COc1cc(CCCO)c(OC)c(OC)c1OC` [4d, 3-(2,3,4,5-Tetramethoxyphenyl)propan-1-ol], which “NCI60 screen mean GI, %” value [1] is on record?
**A.** 0%

**Q.** And the GI50 ([2]; Homo sapiens, T47D)?
**A.** > 250 µM

**Q.** What about the GI50 ([9]; Homo sapiens, T47D) of the same molecule?
**A.** > 250 µM

**Q.** What about the GI50 ([3]; Homo sapiens, A-375, 72 h) of the same molecule?
**A.** > 250 µM

**Q.** What about the GI50 ([10]; Homo sapiens, HCT-116, 72 h) of the same molecule?
**A.** > 250 µM

**Q.** What about the GI50 ([4]; Homo sapiens, A549, 72 h) of the same molecule?
**A.** > 250 µM

**Q.** What about the GI50 ([5]; Homo sapiens, DU-145, 72 h) of the same molecule?
**A.** > 250 µM

**Q.** And the GI50 ([6]; Homo sapiens, SK-OV-3, 72 h)?
**A.** > 250 µM

**Q.** What about the GI50 ([7]; Homo sapiens, HCT-116, 72 h) of the same molecule?
**A.** > 250 µM

**Q.** What about the GI50 ([8]; Homo sapiens) of the same molecule?
**A.** > 250 µM

**Q.** What does the source list for `C=CCc1cc(OC)c2c(c1)OCO2` [1c, myristicin]?
**A.** IC50 [13]: 760 µM; GI50 ([2]; Homo sapiens, T47D): 113 ± 12.4 µM; GI50 ([9]; Homo sapiens, T47D): > 250 µM; GI50 ([3]; Homo sapiens, A-375, 72 h): > 250 µM; GI50 ([10]; Homo sapiens, HCT-116, 72 h): > 250 µM; GI50 ([4]; Homo sapiens, A549, 72 h): > 250 µM; GI50 ([5]; Homo sapiens, DU-145, 72 h): > 250 µM; GI50 ([6]; Homo sapiens, SK-OV-3, 72 h): > 250 µM; GI50 ([7]; Homo sapiens, HCT-116, 72 h): > 250 µM; GI50 ([8]; Homo sapiens): > 250 µM

**Q.** For `C=CCc1cc(OC)c2c(c1OC)OCO2` [1a, Apiol], which GI50 ([2]; Homo sapiens, T47D) is on record?
**A.** 70.7 ± 9.9 µM

**Q.** And the GI50 ([9]; Homo sapiens, T47D)?
**A.** > 250 µM

**Q.** And the GI50 ([3]; Homo sapiens, A-375, 72 h)?
**A.** > 250 µM

**Q.** And the GI50 ([10]; Homo sapiens, HCT-116, 72 h)?
**A.** > 250 µM

**Q.** What about the GI50 ([4]; Homo sapiens, A549, 72 h) of the same molecule?
**A.** > 250 µM

**Q.** What about the GI50 ([5]; Homo sapiens, DU-145, 72 h) of the same molecule?
**A.** > 250 µM

**Q.** And the GI50 ([6]; Homo sapiens, SK-OV-3, 72 h)?
**A.** > 250 µM

**Q.** What about the GI50 ([7]; Homo sapiens, HCT-116, 72 h) of the same molecule?
**A.** > 250 µM

**Q.** What about the GI50 ([8]; Homo sapiens) of the same molecule?
**A.** > 250 µM
